In general, Ki refers to the equilibrium dissociation constant of an inhibitor or competing ligand from its target. As a reminder, the inhibition is the percentage by which the read-out fell short of the control. One may read the IC50 as the concentration needed to halve the response being measured.

Each structure is given as a SMILES string.

Assay [1] concerns the target Glutamate receptor ionotropic, AMPA (Rattus norvegicus, UniProt P19490+P19491+P19492+P19493). Briefly: Displacement of [3H]AMPA from AMPA receptor in rat cortical synaptic membrane. It is filed as cell membranes.
Assay [2] addresses Glutamate NMDA receptor. Briefly: Displacement of [3H]glycine from Gly/NMDA receptor in rat cortical synaptic membrane. It is filed as cell membranes.
The species entered for assay [3] is Rattus norvegicus. Briefly: Displacement of [3H]KA from high affinity KA receptor in rat cortical membrane at 100 uM. Format: cell membranes. In short, it runs like this:
(§1)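 Rat cortical membranes were used for the high-affinity and low-affinity [3H]kainate binding assays, following earlier published methods. Test compound was made as a 1 mM stock in 50% DMSO and diluted in buffer. The value is percent inhibition of specific binding at 100 µM.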
(In general: Loss of bound radioactivity is the signal in a displacement assay; it reports binding, not function.)

The test system of assay [4] is Mus musculus. Briefly: Antinociceptive activity in mouse at 5 mg/kg, po measured as number of acetic acid-induced writhes by abdominal constriction assay. It is filed as functional, Abdomen.
A short description of assay [5]: Displacement of [3H]KA from high affinity KA receptor in rat cortical membrane. It is filed as cell membranes. In short, it runs like this: (§2)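 High- and low-affinity [3H]kainate binding to rat cortical membranes. Compounds were made up as a 1 mM stock in 50% DMSO and diluted in buffer. IC50s came from three or four displacement curves using four to six concentrations in triplicate, fitted with ALLFIT. Ki values are mean ± SEM of three or four determinations in triplicate.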

A short description of assay [6]: Displacement of [3H]KA from low affinity KA receptor in rat cortical membrane. Format: cell membranes. In short, it runs like this: as §2
Assay [7] addresses Glutamate NMDA receptor (Rattus norvegicus) (UniProt P35439+Q00959+Q00960+Q00961+Q62645+Q8VHN2+Q9R1M7). Briefly: Displacement of [3H]glycine from Gly/NMDA receptor in rat cortical synaptic membrane at 100 uM. It is filed as cell membranes.
A short description of assay [8]: Antagonist activity against NMDA receptor assessed as inhibition of NMDA-induced depolarization in mouse cortex. It is filed as functional, tissue-based. In short, it runs like this: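 Mouse cortical wedge preparation. Depolarization was evoked with 5 µM NMDA. The IC50 is the concentration giving 50% inhibition of the depolarization, as mean ± SEM of three separate determinations.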

In assay [9] the target is Glutamate receptor ionotropic, AMPA (Mus musculus, UniProt P23818+P23819+Q9Z2W8+Q9Z2W9). Briefly: Antagonist activity against AMPA receptor assessed as inhibition of SAMPA-induced depolarization of mouse cortex.
In assay [10] the target is Glutamate receptor ionotropic, AMPA (Rattus norvegicus) (UniProt P19491+P19492+P19493+P19490). Briefly: Displacement of [3H]AMPA from AMPA receptor in rat cortical synaptic membrane at 100 uM. It is filed as cell membranes.
The species named for assay [11] is Rattus norvegicus. Briefly: Displacement of [3H]KA from low affinity KA receptor in rat cortical membrane at 100 uM. It is filed as cell membranes. In short, it runs like this: as §1
The subject of assay [12] is Mus musculus. Briefly: Activity against mouse motor coordination measured as number of falls from the rod in 30 sec by rotarod test at 20 mg/kg, po after 45 mins. It is filed as functional. In short, it runs like this:
(§3)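 Mice on a 3-cm rod rotating at 16 rpm, up to five at once. Drug dispersed in 1% sodium CMC and given po in 10 mL kg^-1 30 min before testing. Falls from the rod in 30 s were counted before treatment and at 30, 45 and 60 min after. Each value is the mean of eight mice.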
Background: The rotarod test checks motor coordination on a turning rod.

Assay [13] has as its system Mus musculus. Briefly: Activity against mouse motor coordination measured as number of falls from the rod in 30 sec by rotarod test at 20 mg/kg, po after 30 mins. Format: functional. In short, it runs like this:
as §3

Assay [14] concerns Mus musculus. Briefly: Antinociceptive activity in mouse at 0.1 mg/kg, po measured as number of acetic acid-induced writhes by abdominal constriction assay. Format: functional, Abdomen.
Assay [15] concerns Mus musculus. Briefly: Antinociceptive activity in mouse at 1 mg/kg, po measured as number of acetic acid-induced writhes by abdominal constriction assay. Format: functional, Abdomen.
Assay [16] deals with Mus musculus. Briefly: Activity against mouse motor coordination measured as number of falls from the rod in 30 sec by rotarod test at 50 mg/kg, po after 60 mins. It is filed as functional. In short, it runs like this:
as §3

Assay [17] relates to Mus musculus. Briefly: Activity against mouse motor coordination measured as number of falls from the rod in 30 sec by rotarod test at 20 mg/kg, po after 60 mins. Format: functional. In short, it runs like this: as §3
The test system of assay [18] is Mus musculus. Briefly: Antinociceptive activity in mouse at 10 mg/kg, po measured as number of acetic acid-induced writhes by abdominal constriction assay. Format: functional, Abdomen.
Assay [19] deals with Mus musculus. Briefly: Activity against mouse motor coordination measured as number of falls from the rod in 30 sec by rotarod test at 50 mg/kg, po after 45 mins. Format: functional. In short, it runs like this:
as §3

The test system of assay [20] is Mus musculus. Briefly: Activity against mouse motor coordination measured as number of falls from the rod in 30 sec by rotarod test at 50 mg/kg, po after 30 mins. It is filed as functional. In short, it runs like this:
as §3

On to `O=C1CCC(=O)N1c1cc2c(=O)n(O)c(=O)[nH]c2cc1Cl`, for which the Ki is 36 µM in assay [1] and 88 µM in assay [2]. In assay [3], this molecule yielded an inhibition of 44%.
`O=C(O)Cc1ccccc1Nc1c(Cl)cccc1Cl` [DICLOFENAC]: the Activity in assay [4] turned out to be 18.2.
Molecule `CN1CCc2c(-c3ccc(S(=O)(=O)N(C)C)cc3)cc3c(c2C1)NC(=O)/C3=N\OC(CCO)C(=O)O` (configuration not stated) had an IC50 in assay [5] of 81 µM. In addition, the Ki in assay [1] is 0.043 µM; in [2], over 30 µM.
Consider `N[C@@H](Cn1ccc(=O)n(Cc2ccccc2C(=O)O)c1=O)C(=O)O`, for which the IC50 in assay [5] turned out to be 46 µM; in [6], 15 µM. In assay [1], this molecule had a Ki of 117 µM. In [7], this molecule returned an inhibition of 20%.
`O=C(O)c1ccn(-c2cc3c(=O)n(O)c(=O)[nH]c3cc2Cl)c1` had an IC50 in assay [5] of 13 µM. This molecule also showed a Ki in assay [1] of 1.3 µM. In [7], the inhibition turned out to be 44%.
`O=C(O)CCC(=O)Nc1cc2c(=O)n(O)c(=O)[nH]c2cc1Cl` came in with an IC50 in assay [5] of 5.4 µM. This molecule also displayed a Ki in assay [1] of 8.4 µM. Also, in assay [7], the inhibition came out at 8%.
Regarding `O=C(O)COn1c(=O)[nH]c2cc(Cl)ccc2c1=O`, the Ki in assay [1] came to 99 µM; in [2] it was 90 µM. Moreover, the inhibition in assay [3] stood at 5%.
Consider `O=c1[nH]c2cc(Cl)c(-n3cccc3)cc2c(=O)n1O`, for which, in assay [5], the IC50 worked out at 8.2 µM. The figures for the Ki in assay [1] and in assay [2] were 16.6 µM and 1 µM, respectively.
As to `O=C1C=CCN1c1cc2c(=O)n(O)c(=O)[nH]c2cc1Cl`, the IC50 in [5] was found to be 10 µM. Also, the Ki is 6.2 µM in assay [1] and 42 µM in assay [2].
`O=c1ccn(-c2cc3c(=O)n(O)c(=O)[nH]c3cc2Cl)cc1`: the IC50 in assay [8] was over 80 µM; in assay [5], 4.1 µM; in assay [9], 3.5 µM. Moreover, the Ki in assay [1] was determined as 0.5 µM; in [2] it was 25 µM.
In the case of `O=C1OCCC1On1c(=O)[nH]c2cc(Cl)ccc2c1=O` (racemic), the inhibition in [10] turned out to be 26%; in [7], 37%; in [3], 11%.
The corresponding values for `COC(=O)c1cccc(C(=O)Nc2cc3c(=O)n(O)c(=O)[nH]c3cc2Cl)c1` are 35%, 32% and 20%.
Take `O=c1[nH]c2cc(Cl)ccc2c(=O)n1O`: the IC50 in assay [5] amounted to 140 µM. This molecule gave a Ki in assay [2] of 0.24 µM.
Regarding `O=C(O)c1cccc(C(=O)Nc2cc3c(=O)n(O)c(=O)[nH]c3cc2Cl)c1`, the inhibition in assay [11] was found to be 0%; in [7], 32%. This molecule also displayed an IC50 in assay [5] of 100 µM. The same molecule displayed a Ki in assay [1] of 60 µM.
For the molecule `O=Cc1ccn(-c2cc3c(=O)n(O)c(=O)[nH]c3cc2Cl)c1`, the IC50 in [5] stood at 6.2 µM. For the same molecule, the Ki in [1] was 4.2 µM; in [2], 22.7 µM.
Regarding `O=C(O)c1ccc(C(=O)Nc2cc3c(=O)n(O)c(=O)[nH]c3cc2Cl)cc1`, the inhibition in assay [10] was determined as 29%; in assay [11], 0%; in assay [7] it was 40%. The molecule also registered an IC50 in assay [5] of 12.9 µM.
With `O=C(Nc1cc2c(=O)n(O)c(=O)[nH]c2cc1Cl)c1ccccc1`, in assay [5], the half-maximal inhibitory concentration (IC50) came to 52 µM. Further, the Ki in assay [1] stood at 45 µM. This molecule registered an inhibition in assay [7] of 33%.
With `O=c1[nH]c2cc(Cl)c(-n3cnnc3)cc2c(=O)n1O`, the IC50 in assay [8] worked out at 84 µM; in assay [5], 7 µM; in assay [9], 4.6 µM. In [7], this molecule returned an inhibition of 47%.
Regarding `O=C(O)C(CCO)On1c(=O)[nH]c2cc(Cl)ccc2c1=O` (racemic), the inhibition in assay [10] is 35%; in assay [7], 40%; in assay [3] it was 10%.
The corresponding values for `COC(=O)c1ccc(C(=O)Nc2cc3c(=O)n(O)c(=O)[nH]c3cc2Cl)cc1` are 43%, 10% and 28%.
Turning to `O=C(O)c1ccccc1C(=O)Nc1cc2c(=O)n(O)c(=O)[nH]c2cc1Cl`, the Activity was 2.6 in assay [12]; 3.3 in assay [13]; 34.7 in assay [14]; 26.1 in assay [15]; 3.2 in assay [16]; 1.7 in assay [17]. Moreover, the Activity in assay [18] is given as 24.5; in assay [19], 3.7; in assay [20], 4.8. Also, the values for the IC50 in assay [5] and in assay [6] were 0.62 µM and 1.6 µM, respectively. In addition, the Ki in [1] amounted to 16.5 µM. The inhibition in assay [7] stood at 40%.
As to `O=C(NCc1ccccc1)Nc1cc2c(=O)n(O)c(=O)[nH]c2cc1Cl`, the inhibition in [10] stood at 33%; in [7], 27%; in [3], 32%.
On to `CCOC(=O)COn1c(=O)[nH]c2cc(Cl)ccc2c1=O`, for which the values for the inhibition in assay [10], in assay [7] and in assay [3] were 9%, 0% and 5%, respectively.

The values above are taken from ChEMBL document CHEMBL1137372, “Structural investigation of the 7-chloro-3-hydroxy-1H-quinazoline-2,4-dione scaffold to obtain AMPA and kainate receptor selective antagonists. Synthesis, pharmacological, and molecular modeling studies” (J Med Chem, 2006).
